The record followed here is PubChem BioAssay AID504504 (Broad Institute, 2011).

Results filed as inconclusive are left out. Activity calls are given as the source filed them.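 Rule for the calls: active = growth-lowering compounds whose fitted AC50 is at most ten times their top valid dose; inconclusive = flat fit with 30 to 70% inhibition, or unreliable fit; inactive = the rest.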

Tested on in one assay: not listed separately
As to the kind of experiment: antifungal activity against resistant Candida strain – CaCi-8, with fluconazole, powder samples, set 10, dose response (AID 504504). The conditions noted are these: C. albicans CaCi-8 + fluconazole, Alamar Blue growth, 48 h; at 26 µM (top of the series). The essentials: (§1)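 Probe or stimulus: fluconazole 8 µg/mL; Assay system: Candida albicans CaCi-8, a fluconazole-resistant clinical strain; Amount: inoculum OD600 0.00015; Medium: defined RPMI 1640 medium with MOPS, glucose, uridine; Schedule: 48 h at 37 °C, then dye 2 h RT; Detection: Alamar Blue fluorescence, excitation 544 nm, emission 590 nm.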
As for `COC(=O)Cn1nc(-c2cnco2)c2ccccc21`, the activity change, negative = growth inhibition was -17.4% (inactive).
As to `COC(=O)Cn1nc(C(C)(C)C)c2ccccc21`, the activity change, negative = growth inhibition is -4.79% (inactive).
In the case of `COC(=O)Cn1nc(C2CC2)c2ccccc21`, the activity change, negative = growth inhibition is -23.8% (inactive).
The same measure, in the same setting: the value for `CCc1nn(CC(=O)OC)c2ccccc12` was -7.82% (inactive).
`O=C(Cn1c2ccc(F)cc2c2nc3n(c(=O)c21)CCS3)N1CCC(F)(F)CC1`: the activity change, negative = growth inhibition is 60.6% (inactive).
As for `CC1CCN(CCn2c3ccccc3c3nc4n(c(=O)c32)CCS4)CC1`, the activity change, negative = growth inhibition was -17.5% (inactive).
For `O=C(O)Cn1c2ccc(F)cc2c2nc3n(c(=O)c21)CCS3`, the activity change, negative = growth inhibition was -8.94% (inactive).
With `O=C(O)Cn1c2ccccc2c2nc3n(c(=O)c21)CCS3`, the activity change, negative = growth inhibition is -4.73% (inactive).
The same measure, in the same setting: the result for `O=C(Cn1c2ccc(F)cc2c2nc3n(c(=O)c21)CCS3)N1CCC(F)(F)C1` reads 32% (inactive); that for `COC(=O)n1nc(-c2ccccc2)c2ccccc21`, 11.4% (inactive).
For `O=C(Cn1c2ccc(F)cc2c2nc3n(c(=O)c21)CCS3)N1CCCC1`, the activity change, negative = growth inhibition is 15.4% (inactive).
On the same count and under the same terms, the value for `O=C(Cn1c2ccc(F)cc2c2nc3n(c(=O)c21)CCS3)N1CC=CC1` was 65% (inactive).

The test system of a further assay is C. albicans CaCi-8 + fluconazole, Alamar Blue growth, 48 h. The assay is described as above.
Conditions: not given
In outline: as §1
`c1ccc(-c2nn(Cc3nnco3)c3ccccc23)cc1`: the AC50 is 21800 nM.
Consider `COC(=O)Cn1nc(-c2cccc(F)c2)c2ccccc21`, for which the AC50 is 1840 nM.
Turning to `COC(=O)Cn1nc(-c2cccc(C)c2)c2ccccc21`, the AC50 is 702 nM.
For the compound `COC(=O)Cn1nc(C2CCCCC2)c2ccccc21`, the AC50 is 3440 nM.
With `COC(=O)Cn1c2ccc(F)cc2c2nc3n(c(=O)c21)CCS3`, the AC50 was 2990 nM.
Take `COC(=O)Cn1nc(-c2cccc(OC)c2)c2ccccc21`: the AC50 is 607 nM.
The same measure, in the same setting: the result for `O=C(Cn1c2ccccc2c2nc3n(c(=O)c21)CCS3)N1CC=CC1` reads 2020 nM.
On the same count and under the same terms, the value for `O=C(Cn1c2ccccc2c2nc3n(c(=O)c21)CCS3)N1CCCCC1` was 2170 nM.
`O=C(Cn1c2ccccc2c2nc3n(c(=O)c21)CCS3)N1CCCC1`: the AC50 was 1970 nM.
As to `CC1(O)CN(C(=O)Cn2c3ccccc3c3nc4n(c(=O)c32)CCS4)C1`, the AC50 was > 26000 nM (inactive).
Same read-out and setting: the value for `O=C(Cn1c2ccccc2c2nc3n(c(=O)c21)CCS3)N1CCC(F)(F)C1` was 6690 nM.
The same measure, in the same setting: the result for `COC(=O)Cn1nc(-c2cscn2)c2ccccc21` reads 18300 nM.
